Assay results taken from the RNAGym collection of RNA variant scans (doi:10.1126/science.aae0568).
This sample holds only a part of the variants without activity.

B1: tRNA (parent)
chain: GUUCCGUUGGCGUAAUGGUAACGCGUCUCCCUCCUAAGGAGAAGACUGCGGGUUCGAGUCCCGUACGGAACG

Variants of: B1
Assay: yeast fitness relative to wild type (ratio to wild type); higher = fitter; tRNA-Arg(CCU), competitive growth, 37 C, YPD
In short: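 A pool of Saccharomyces cerevisiae strains, each with a tRNA-Arg(CCU) gene variant at the native genomic locus, was competed in YPD at 37°C for 24 hours across six parallel replicates. The variants had been chemically synthesised at a 3% per-site mutation rate over 69 sites, and gene amplicons before and after competition were read by 100-nucleotide paired-end sequencing. Darwinian fitness relative to wild type rested on changes in genotype frequencies. Genotypes required ≥ 100 starting reads, and estimates < 0.5 were set to 0.5.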
With GUUCCGUUGGCGUAAUGGUAACGCGUCUCCCACCUAAGGAGAAGACUGCGGAUUCGAGUCCCGUACGGAACG the yeast fitness was at most 0.5. Variant GUUCCGUUGGCGUAAUGGUAACGCGUCUCCCACCUAAGGAGAAGACUGCGGGUUCAAGUCCCGUACGGUACG has a yeast fitness of 0.554. GUUCCGUUGGCGUAAUGGUAACGCGUCUCCCACCUAAGGAGAAGACUGCGGGUUCCAGUCCCGUACGGAACG showed a yeast fitness of 0.594. In the case of GUUCCGUUGGCGUAAUGGUAACGCGUCUCCCACCUAAGGAGAAGACUGCGGGUUCCAGUCCCGUACGGUACG, the yeast fitness is reported as 0.53. GUUCCGUUGGCGUAAUGGUAACGCGUCUCCCACCUAAGGAGAAGACUGCGGGUUCGAAUCCCGUACGGAACG gave a yeast fitness of 0.781. In the case of GUUCCGUUGGCGUAAUGGUAACGCGUCUCCCACCUAAGGAGAAGACUGCGGGUUCGAAUCCCGUACGGACCG, the yeast fitness is reported as 0.513. Variant GUUCCGUUGGCGUAAUGGUAACGCGUCUCCCACCUAAGGAGAAGACUGCGGGUUCGACUCCCCUACGGAACG has a yeast fitness of at most 0.5. For GUUCCGUUGGCGUAAUGGUAACGCGUCUCCCACCUAAGGAGAAGACUGCGGGUUCGAGUCCCGUACCGAACG, the yeast fitness was 0.732. GUUCCGUUGGCGUAAUGGUAACGCGUCUCCCACCAAAGGAGAAGACUGCGGGUUCGAGUCCCGUACGGAACG showed a yeast fitness of 0.619. GUUCCGUUGGCGUAAUGGUAACGCGUCUCCCACCAAAGGAGUAGACUGCGGGUUCGAGUCCCGUACGGAACG showed a yeast fitness of at most 0.5. For GUUCCGUUGGCGUAAUGGUAACGCGUCUCCCACCGUAAGAGAAGACCGCGGGUUCGAGUCCCGUACGGAACG, the yeast fitness was at most 0.5. Work on GUUCCGUUGGCGUAAUGGUAACGCGUCUCCCACCUAAGGAGAAGACCGCGGGUUCGAGUCCCGUACGGAACG yielded a yeast fitness of 0.826. GUUCCGUUGGCGUAAUGGUAACGCGUCUCCCACCUAAGGAGAAGACUGCGGGAUCGAGUCCCGUACGGAACG showed a yeast fitness of at most 0.5. With GUUCCGUUGGCGUAAUGGUAACGCGUCUCCCACCUAAGGAGAAGACUGCGGGCUCGAGUCCCGUACGGCACG the yeast fitness was at most 0.5. Variant GUUCCGUUGGCGUAAUGGUAACGCGUCUCCCACCUAAGGAGAAGACUGCGGGUCUGAGUCCCGUACGGAACG has a yeast fitness of at most 0.5. GUUCCGUUGGCGUAAUGGUAACGCGUCUCCCACCUAAGGAGAAGACUGCGGGUUCGAGCCCCGUACGGCACG showed a yeast fitness of at most 0.5. In the case of GUUCCGUUGGCGUAAUGGUAACGCGUCUCCCACCUAAGGAGAAGACUGCGGGUUCGAGGCCCGUACGGAACG, the yeast fitness is reported as 0.831. GUUCCGUUGGCGUAAUGGUAACGCGUCUCCCACCUAAGGAGAAGACUGCGGGUUCGAGUCCCGAUCGGAACG showed a yeast fitness of 0.961. In the case of GUUCCGUUGGCGUAAUGGUAACGCGUCUCCCCCCUCAGGAGAAGACUGCGGCUUCGAGUCCCGUAUGGAACG, the yeast fitness is reported as at most 0.5. Variant GUUCCGUUGGCGUAAUGGUAACGCGUCUCCCCCCUUAAGAGAAGACUGCAGGUUCGAGUCCCGUACAGAACG has a yeast fitness of at most 0.5. GUUCCGUUGGCGUAAUGGUAACGCGUCUCCCCCCUACGGAGAAGACUGGGGGUUCGGGUCCCGUACGGAACG showed a yeast fitness of at most 0.5. Work on GUUCCGUUGGCGUAAUGGUAACGCGUCUCCCCCCUAGGGAGAAGACUGCGGGUUCGAGUCCCGUACGGAACG yielded a yeast fitness of 0.819. GUUCCGUUGGCGUAAUGGUAACGCGUCUCCCCCCUAUGGAGAAAACUGCGGGUUCGAGUCCCGUACGGAGCG gave a yeast fitness of at most 0.5. With GUUCCGUUGGCGUAAUGGUAACGCGUCUCCCCCCUAUGGAGAAGACUACGGGUUCGAGUCCCGUACGGAACG the yeast fitness was 0.537. GUUCCGUUGGCGUAAUGGUAACGCGUCUCCCCCCUAUGGAGAAGACUACGGGUUCGAGUCCCCUACGGAACG showed a yeast fitness of at most 0.5. For GUUCCGUUGGCGUAAUGGUAACGCGUCUCCCCCCUAUGGAGAAGACUGCGGGUUCCUGUCCCGUACGGAACG, the yeast fitness was at most 0.5. Work on GUUCCGUUGGCGUAAUGGUAACGCGUCUCCCCCCUAAGGCGAAGACUCCGGGUUCGAGUCCCGUACGGAACG yielded a yeast fitness of at most 0.5. In the case of GUUCCGUUGGCGUAAUGGUAACGCGUCUCCCCCCUAAGGCGAAGACUGCGAGUUCGAGUCUCGUACGGCACG, the yeast fitness is reported as at most 0.5. In the case of GUUCCGUUGGCGUAAUGGUAACGCGUCUCCCCCCUAAGGGGAAGACUGCGGGUUCGAGUCCCGUACGGAACG, the yeast fitness is reported as 0.66. For GUUCCGUUGGCGUAAUGGUAACGCGUCUCCCCCCUAAGGGGAAGACUGCGGGUUCGAGUCCCGUACGGACCG, the yeast fitness was 0.634. GUUCCGUUGGCGUAAUGGUAACGCGUCUCCCCCCUAAGGGGAAGACUCCGGGUUCGAGUCCCGUACGGUUCG showed a yeast fitness of at most 0.5. GUUCCGUUGGCGUAAUGGUAACGCGUCUCCCCCCUAAGGUGAAGACUGCGGGUUCGAGUCCCGUACGGAUCG showed a yeast fitness of 0.784. Work on GUUCCGUUGGCGUAAUGGUAACGCGUCUCCCCCCUAAGGUGAAGAAUGCGGGUUCGAGUCCCGUUCGGAACG yielded a yeast fitness of 0.589. GUUCCGUUGGCGUAAUGGUAACGCGUCUCCCCCCUAAGGUGAAGACUGCGGGUUCGAGUUCCGUACCGAGCG gave a yeast fitness of at most 0.5. With GUUCCGUUGGCGUAAUGGUAACGCGUCUCCCCCCUAAGGUGAAGACUGCGGGUUCGAGCCCCGUACGGAACG the yeast fitness was 0.718. In the case of GUUCCGUUGGCGUAAUGGUAACGCGUCUCCCCCCUAAGGAGCAGACUGCGGGUUCGAGUCCCGUACGGAACG, the yeast fitness is reported as 0.866. In the case of GUUCCGUUGGCGUAAUGGUAACGCGUCUCCCCCCUAAGGAGCAAACUGCGGGAUCGAGUCCCGUACGGAACG, the yeast fitness is reported as at most 0.5. GUUCCGUUGGCGUAAUGGUAACGCGUCUCCCCCCUAAGGAGCACACUGCGGGUUCGAGUCCCGUACGGCACG showed a yeast fitness of at most 0.5. In the case of GUUCCGUUGGCGUAAUGGUAACGCGUCUCCCCCCUAAGGAGCACACUGCGGCUUCGAGUCCCGUACGGAACG, the yeast fitness is reported as 0.548. Variant GUUCCGUUGGCGUAAUGGUAACGCGUCUCCCCCCUAAGGAGGAGACUGCGGGUUCGAGUCCCGUACGGAACG has a yeast fitness of 0.861. For GUUCCGUUGGCGUAAUGGUAACGCGUCUCCCCCCUAAGGAGUAGACUGCGGGUUCGAGUCCGGUACGGAACG, the yeast fitness was 0.578. Work on GUUCCGUUGGCGUAAUGGUAACGCGUCUCCCCCCUAAGGAGUACACUGCGGGUACGAGUCCCGUACGGAACG yielded a yeast fitness of at most 0.5. With GUUCCGUUGGCGUAAUGGUAACGCGUCUCCCCCCUAAGGAGUAGACUGCGGGUUCGACUCCCGUACGGAACG the yeast fitness was 0.623. In the case of GUUCCGUUGGCGUAAUGGUAACGCGUCUCCCCCCUAAGGAGUAGACUGCGGGUUCGAGUCCCGAGCGGAACG, the yeast fitness is reported as at most 0.5. Variant GUUCCGUUGGCGUAAUGGUAACGCGUCUCCCCCCUAAGGAGACGACUGCGGGUUAGCGUCCCGUACGGAACG has a yeast fitness of at most 0.5. GUUCCGUUGGCGUAAUGGUAACGCGUCUCCCCCCUAAGGAGAGGACUGCGGGUUCGAGUCCCGUACGGAACG gave a yeast fitness of 0.998. In the case of GUUCCGUUGGCGUAAUGGUAACGCGUCUCCCCCCUAAGGAGAGGACUGCGGGUUCGAGUCCCGUACGGAGCG, the yeast fitness is reported as 0.708. GUUCCGUUGGCGUAAUGGUAACGCGUCUCCCCCCUAAGGAGAGGACUGCGGAUUCGAGUCGCGUACGGAACG showed a yeast fitness of 0.532. GUUCCGUUGGCGUAAUGGUAACGCGUCUCCCCCCUAAGGAGAUGACUGCGGGUUCGAGUCCCGUACGGAACG showed a yeast fitness of 0.921. With GUUCCGUUGGCGUAAUGGUAACGCGUCUCCCCCCUAAGGAGAUGACUGCGGGUUCGAGUCCCGUACGGAUCG the yeast fitness was 0.735. Variant GUUCCGUUGGCGUAAUGGUAACGCGUCUCCCCCCUAAGGAGAAGCCUGCGGGUUCGAGUCCCGUACGGAACG has a yeast fitness of 0.864. Variant GUUCCGUUGGCGUAAUGGUAACGCGUCUCCCCCCUAAGGAGAAGGCUGCGGGUUCGAGUCCCGUACGGAACG has a yeast fitness of 0.91. Work on GUUCCGUUGGCGUAAUGGUAACGCGUCUCCCCCCUAAGGAGAAGUCUGCGGGUUCGAGUCCCGUACGGAACG yielded a yeast fitness of 0.942. Variant GUUCCGUUGGCGUAAUGGUAACGCGUCUCCCCCCUAAGGAGAAGUCUGGGGGUUGGAGUCCCGUACCGAACG has a yeast fitness of at most 0.5. With GUUCCGUUGGCGUAAUGGUAACGCGUCUCCCCCCUAAGGAGAAGACUGCGGGUUCGCGUCCCGUACGGAACG the yeast fitness was 0.659. GUUCCGUUGGCGUAAUGGUAACGCGUCUCCCCCCUAAGGAGAAGACUGCGGGUUCGUGUCCCGUACGGAACG gave a yeast fitness of 0.813. GUUCCGUUGGCGUAAUGGUAACGCGUCUCCCCCCUAAGGAGAAGACUGCGGGUUCGUGUCCCGUACGGACCG showed a yeast fitness of at most 0.5. In the case of GUUCCGUUGGCGUAAUGGUAACGCGUCUCCCCCCUAAGGAGAAGACUGCGGGUUCGAGUCCCGUCCGGAACG, the yeast fitness is reported as 1.03. Work on GUUCCGUUGGCGUAAUGGUAACGCGUCUCCCCCCUAAGGAGAAGACUGCGGGUUCGAGUCCCGUGCGGAACG yielded a yeast fitness of 0.936. For GUUCCGUUGGCGUAAUGGUAACGCGUCUCCCCCCUAAGGAGAAGACUGCGGGUUCGAGUCCCGUUCGGAACG, the yeast fitness was 0.957. Variant GUUCCGUUGGCGUAAUGGUAACGCGUCUCCCCCCUAAGGAGAAGACUGCGGGUUCGAGUCCCGUUCGUAACG has a yeast fitness of 0.622. For GUUCCGUUGGCGUAAUGGUAACGCGUCUCCCCCCUAAGGAGAAGACUGCGGGUUCGAGUCCCGUACGGGACG, the yeast fitness was 0.882. Variant GUUCCGUUGGCGUAAUGGUAACGCGUCUCCCCCCUAAGGAGAAGACUGCGGGUUCGAGUCCCGUACGGUACG has a yeast fitness of 0.926. In the case of GUUCCGUUGGCGUAAUGGUAACGCGUCUCCCCCCUAAGGAGAAGACUGCGGGUUCGAGUCCCGUACGGAGCG, the yeast fitness is reported as 0.942. GUUCCGUUGGCGUAAUGGUAACGCGUCUCCCCGCUAGGGAGAAGACUGCGGAUUUGAGUCCCGUUCGGAACG showed a yeast fitness of 0.555. Work on GUUCCGUUGGCGUAAUGGUAACGCGUCUCCCCUCUAAGGAGUAGACUGCGGGUUCGAGUCCCGUACGGAACG yielded a yeast fitness of 0.66. With GUUCCGUUGGCGUAAUGGUAACGCGUCUCCCCUCUAAGGAGAAGACUGCGGGUUCGAGUCCCGUACGGAGCG the yeast fitness was 0.681. With GUUCCGUUGGCGUAAUGGUAACGCGUCUCCCCCAUAAGGAGAAGACUGCGGGUUCGAGUCCCGUACGGAACG the yeast fitness was 0.729. With GUUCCGUUGGCGUAAUGGUAACGCGUCUCCCCCAUAUGGAGAAGAUUGCGGGUUCGAGUCCCGUACGGAACG the yeast fitness was at most 0.5. GUUCCGUUGGCGUAAUGGUAACGCGUCUCCCCCAUAAGGCGAAGACUGCGGGUCCGAGUCCCGUAUGGAACG gave a yeast fitness of 0.534. In the case of GUUCCGUUGGCGUAAUGGUAACGCGUCUCCCCCAUAAGGAGAAGACUGCGGGUUCGAGUCCAGUACGGAACG, the yeast fitness is reported as 0.591. In the case of GUUCCGUUGGCGUAAUGGUAACGCGUCUCCCCCGUAAGGAGCAGACUGCGGGUUCGAGUCCCGUACGGAACG, the yeast fitness is reported as at most 0.5. For GUUCCGUUGGCGUAAUGGUAACGCGUCUCCCCCGUAAGGAGUAGACUGCGGGUUCGAGUCCCGUACGGAACG, the yeast fitness was at most 0.5. Variant GUUCCGUUGGCGUAAUGGUAACGCGUCUCCCCCGUAAGGACAAGACUGCGGGUUCGAGUCCCGUACGGAACG has a yeast fitness of at most 0.5. Work on GUUCCGUUGGCGUAAUGGUAACGCGUCUCCCCCUUAAGGAGAAGUCUGCGGGUUCGAGUCCCGUACGGAUCG yielded a yeast fitness of 0.826.
